# Assay outcomes (PubChem BioAssay)
# Hits are enriched below; roughly 3.1% of the tested compounds scored in any of these assays.
# KCNK9 block – blocks the human KCNK9 two-pore domain potassium channel; B-score at 10 µM; Q9NPC2; HEK293 KCNK9, FluxOR thallium flux fluorescence; stronger effect = lower value; 310,000 compounds, 1.2% hits;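 active means ratio B-score over 3 SD below the library mean, with starting fluorescence within 5 SD of its mean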;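 further: negative B-score means less thallium flux so channel inhibition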
# hERG protect – shields human hERG channel from block by proarrhythmic agents; CHO-hERG, FluxOR thallium flux, dofetilide IC70 present; activation (rescue from dofetilide block), less the hit threshold, % at 10 µM; 310,000 compounds, 0.51% hits; AID 1511;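 active means activation above the mean of controls blocked by dofetilide plus 5 SD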;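 further: thallium influx through hERG after potassium depolarization seen as dye fluorescence rise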
# KCNK3 inh – human KCNK3 channel inhibition, primary screen; O14649; CHO-KCNK3 thallium flux, FluxOR fluorescence; stronger effect = lower value; B-score at 10 µM; 340,000 compounds, 0.84% hits;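 active means B-score under library mean minus 4 SD, starting fluorescence ratio at most library mean plus 5 SD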;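 further: more negative B-score means stronger inhibition of thallium flux through KCNK3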
# KCNQ1 inh – blocks the human KCNQ1 potassium channel | B-score at 10 µM | 310,000 compounds, 1.3% hits | CHO-K1 KCNQ1, FluxOR thallium flux fluorescence; stronger effect = higher value | P51787;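 active means compounds whose thallium flux B-score, printed positive for inhibition, exceeds three library SD while starting fluorescence stays within three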;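 further: channel opened by potassium depolarization with thallium stimulus after 20 min compound exposure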
# Target sequence (P51787 whole entry, looked up): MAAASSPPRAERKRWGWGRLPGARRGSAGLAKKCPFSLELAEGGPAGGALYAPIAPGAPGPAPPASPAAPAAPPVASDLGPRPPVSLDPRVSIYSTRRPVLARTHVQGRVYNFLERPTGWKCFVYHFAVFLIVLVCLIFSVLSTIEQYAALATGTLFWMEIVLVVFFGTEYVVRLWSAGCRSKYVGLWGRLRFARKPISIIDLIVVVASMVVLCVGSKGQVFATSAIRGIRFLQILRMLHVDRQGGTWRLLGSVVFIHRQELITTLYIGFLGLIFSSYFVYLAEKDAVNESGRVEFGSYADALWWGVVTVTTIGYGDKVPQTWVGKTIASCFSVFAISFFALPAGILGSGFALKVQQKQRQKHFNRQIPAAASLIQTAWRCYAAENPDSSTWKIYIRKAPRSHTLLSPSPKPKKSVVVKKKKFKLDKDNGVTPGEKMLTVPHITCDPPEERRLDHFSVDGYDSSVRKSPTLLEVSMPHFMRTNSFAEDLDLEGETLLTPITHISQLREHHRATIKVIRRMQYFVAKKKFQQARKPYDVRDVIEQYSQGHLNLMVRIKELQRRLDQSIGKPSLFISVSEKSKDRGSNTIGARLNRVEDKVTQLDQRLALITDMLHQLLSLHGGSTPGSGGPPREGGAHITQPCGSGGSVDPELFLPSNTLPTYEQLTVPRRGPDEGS
# KCNQ1 act – potentiates or activates the human KCNQ1 potassium channel; CHO-K1 KCNQ1, thallium flux FluxOR fluorescence; stronger effect = higher value; B-score at 10 µM; 310,000 compounds, 0.35% hits; AID 2648;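 active means fluorescence ratio B-score, a plate-corrected score, at least three library SD, with initial intensity B-score within 5 SD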
#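 System: CHO-K1 cells stably expressing KCNQ1 / Medium: assay buffer for compound exposure, DMSO matched across wells / Reagent: thallium- and potassium-containing depolarizing buffer / Compound: one concentration, matched DMSO / Incubation: 20 min compound pretreatment at room temperature / Measured by: kinetic FluxOR fluorescence, 10 s baseline plus 110 s post-stimulus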
# The depositor's hits bear a star; i = inactive; nt = no result given.
SMILES,KCNK9 block,hERG protect,KCNK3 inh,KCNQ1 inh,KCNQ1 act
Cc1ccc(S(=O)(=O)N(C)C)cc1NC(=O)CN1CCN(Cc2ccccc2)CC1,i,-8.4,i,i,i
Cc1ccc(NC(=O)CN2C(=O)S/C(=C\c3cccn3-c3cccc(C(=O)O)c3)C2=O)cc1C,i,-8.0,i,i,i
CCn1c(SCc2ccc(C(=O)OC)o2)nc2sc3c(c2c1=O)CCCC3,-7.86*,-5.8,i,i,i
CC1(C)CCC(=O)N2CC[C@H]3C[C@H](OC(=O)Nc4ccc5c(c4)OCO5)C[C@@H]1[C@H]32,-8.04*,-8.8,i,i,i
COc1ccc(-c2cc3ccccc3[nH]2)cc1,i,-11.6,i,i,i
CC(C)CC(=O)NC(=S)Nc1nc(-c2cccc3ccccc23)cs1,i,0.4,i,i,34*
Cc1cc(C)c(C(=O)N2CCCC(Nc3ccc(F)cc3)C2)o1 (stereo unspecified),i,-11.9,i,i,i
CN(CC(=O)NCc1cccc(F)c1)C(=O)c1ccco1,i,6.5*,i,i,i
COc1ccc(-c2sc(NC(C)=O)nc2-c2ccccc2)cc1,i,-7.6,i,i,i
CC1=CC2=NC(=O)/C(=C\c3cccn3CCOc3cc(C)cc(C)c3)C(=N)N2O1,-7.85*,-5.4,i,i,i
Nc1ncnc(Nc2cccc(C(F)(F)F)c2)n1,i,-11.4,i,i,i
O=C(Nc1cccc(NC(=O)c2ccccc2[N+](=O)[O-])n1)c1ccccc1[N+](=O)[O-],i,-12.1,-9.54*,i,i
CCOc1ccccc1N1CCN(C(=O)c2cc(-c3cc(OC)ccc3OC)nc3ccccc23)CC1,i,-18.5,i,6*,i
O=S(=O)(c1cccc2nonc12)N1CCCCC1,i,-7.6,i,i,i
CCn1c(C)c(C)c2cc(C(=O)Nc3cccc(Cl)c3)ccc21,i,-17.6,i,6*,i
O=C(CSc1nnc(-c2ccncc2)n1Cc1ccco1)N1c2ccccc2Sc2ccc(Cl)cc21,-6.64*,-6.4,i,i,i
COc1ccc(-c2cc(-c3ccccc3)nc(SCC(=O)Nc3nccs3)c2C#N)cc1,i,-12.6,i,i,i
Cc1nc(-c2nc(-c3c(C(=O)NNC(=O)Nc4ccccc4)noc3C)cs2)cs1,i,-6.7,i,i,i
CC(=O)Oc1ccc2c(c1)O/C(=C\c1ccncc1)C2=O,i,-27.3,i,9*,i
CCOC(=O)C1CCCN(S(=O)(=O)NC[C@H]2O[C@@H](n3cnc4c(N)ncnc43)[C@H](O)[C@@H]2O)C1 (stereo partly specified),nt,nt,i,nt,nt
COc1ccc(/C=C2\SC(=O)N(CC(=O)NCCCn3ccnc3)C2=O)cc1,i,-7.3,i,7*,i
CCN(CC)C(=O)[C@H]1C[C@H](CC(=O)NCCC2=CCCCC2)C(=O)N2CCc3c([nH]c4ccc(Cl)cc34)[C@]12C,nt,nt,i,nt,nt
CCOC(=O)c1cnc(-n2nc(C)cc2C)nc1NNc1ncc(-c2ccccc2)cn1,i,-7.7,nt,i,i
O=[N+]([O-])c1ccc(N2N=C(c3ccco3)CC2c2ccccc2)cc1 (stereo unspecified),i,-6.5,i,11*,i
CCC(NC(=O)c1[nH]c(C)c(C(C)=O)c1C)c1ccc(Br)cc1 (stereo unspecified),i,-11.6,i,6*,i
SMILES,KCNK9 block,hERG protect,KCNK3 inh,KCNQ1 inh,KCNQ1 act
COc1cccc(/C=N/Nc2cc(N3CCOCC3)ncn2)c1O,i,-7.9,i,i,i
O=C(NCc1nc2ncc(Br)cc2[nH]1)c1ccccc1,i,6.2*,i,i,i
Cc1ccc(-c2nnc(-c3ccncc3)n2-c2ccc(C)cc2)cc1,i,-13.4,i,i,i
CC(=O)N1c2ccc(N=Cc3cc(Br)cc(Br)c3O)cc2CC1C (stereo unspecified),i,3.5,nt,i,8*
CCN(CC(=O)Nc1cccc(S(=O)(=O)N(C)c2ccccc2)c1)Cc1ccccc1,nt,nt,i,nt,nt
CS(=O)(=O)N1N=C(c2ccco2)CC1c1ccccc1 (stereo unspecified),i,0.2,i,i,i
CCN(CC)c1ccc2c(-c3ccc(S(=O)(=O)O)cc3S(=O)(=O)[O-])c3ccc(=[N+](CC)CC)cc-3oc2c1,i,-40.9,i,25*,i
Cc1nn(C(=O)CCC(=O)NCc2ccc(OC(C)C)cc2)c2ccccc12,i,-5.4,i,i,i
CC1(C)CC2CC(C)(CN2C(=S)NC(=O)c2ccccc2Cl)C1 (stereo unspecified),i,38.9*,i,i,27*
